Each block holds one molecule with its values, some of them ahead of it.
Tests used:
Rattus norvegicus [1] = assay: Increase in liver weight in Wistar rat at 362 umol/kg/day administered through diet for 4 days; type: ADME, organism-based; conditions: in vivo, po, 96 h
Rattus norvegicus [2] = assay: Increase in cholesterol level in Wistar rat liver at 362 umol/kg/day administered through diet for 4 days; type: ADME, organism-based; conditions: in vivo, po, 96 h
Rattus norvegicus [3] = assay: Hypolipidemic activity in Wistar rat assessed as reduction in plasma cholesterol level at 540 umol/kg/day administered through diet for 4 days; type: functional; conditions: 96 h
How it was run: (§1)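 Young male Wistar rats, 170-190 g initial weight, groups of six, given compound mixed thoroughly into Purina Lab Chow ad libitum for 4 or 10 days as stated. Daily dose calculated from food consumption and body weight. Bled by cardiac puncture at end of treatment; plasma cholesterol measured by automated procedure. Expressed as percent reduction versus simultaneous untreated control group; Student's t test.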

Rattus norvegicus [4] = assay: Increase in cholesterol level in Wistar rat liver at 540 umol/kg/day administered through diet for 4 days; type: ADME, organism-based; conditions: in vivo, po, 96 h
Rattus norvegicus [5] = assay: Increase in liver weight in Wistar rat at 540 umol/kg/day administered through diet for 4 days; type: ADME, organism-based; conditions: in vivo, po, 96 h
Rattus norvegicus [6] = assay: Hypolipidemic activity in Wistar rat assessed as reduction in plasma triglyceride level at 540 umol/kg/day administered through diet for 4 days; type: functional; conditions: 96 h
Rattus norvegicus [7] = assay: Increase in cholesterol level in Wistar rat liver at 439 umol/kg/day administered through diet for 4 days; type: ADME, organism-based; conditions: in vivo, po, 96 h
Rattus norvegicus [8] = assay: Increase in liver weight in Wistar rat at 419 umol/kg/day administered through diet for 10 days; type: ADME, organism-based; conditions: in vivo, po, 240 h
How it was run: (§2)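 Male Wistar rats (170-190 g initial), groups of six, dosed via diet ad libitum for 4 or 10 days, daily dose from food consumption. Liver wet weight measured, expressed as g/100 g final body weight, compared with untreated controls run simultaneously.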

Rattus norvegicus [9] = assay: Hypolipidemic activity in Wistar rat assessed as reduction in plasma cholesterol level at 419 umol/kg/day administered through diet for 10 days; type: functional; conditions: 240 h; how it was run: as §1
Rattus norvegicus [10] = assay: Hypolipidemic activity in Wistar rat assessed as reduction in plasma triglyceride level at 417 umol/kg/day administered through diet for 10 days; type: functional; conditions: 240 h
Rattus norvegicus [11] = assay: Hypolipidemic activity in Wistar rat assessed as reduction in plasma cholesterol level at 417 umol/kg/day administered through diet for 10 days; type: functional; conditions: 240 h
How it was run: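 Young male Wistar rats, 170-190 g at start, in groups of six, given compound mixed into Purina Lab Chow ad libitum for 4 or 10 days as stated. Daily dose was calculated from food consumption and body weight. Plasma was taken by cardiac puncture at the end and cholesterol measured by automated procedure. Results are % reduction versus a concurrent untreated control group, with Student's t test.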

Rattus norvegicus [12] = assay: Increase in cholesterol level in Wistar rat liver at 417 umol/kg/day administered through diet for 10 days; type: ADME, organism-based; conditions: in vivo, po, 240 h
Rattus norvegicus [13] = assay: Increase in cholesterol level in Wistar rat liver at 419 umol/kg/day administered through diet for 10 days; type: ADME, organism-based; conditions: in vivo, po, 240 h
How it was run: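 Male Wistar rats (170-190 g), six per group, given compound by admixture to lab chow ad libitum for 4 or 10 days, dose derived from food intake. Liver cholesterol determined by automated procedure, expressed as mg/g wet tissue, compared with an untreated control group by Student's t test.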

Rattus norvegicus [14] = assay: Increase in liver weight in Wistar rat at 439 umol/kg/day administered through diet for 4 days; type: ADME, organism-based; conditions: in vivo, po, 96 h; how it was run: as §2
Rattus norvegicus [15] = assay: Hypolipidemic activity in Wistar rat assessed as reduction in plasma cholesterol level at 439 umol/kg/day administered through diet for 4 days; type: functional; conditions: 96 h; how it was run: as §1
Rattus norvegicus [16] = assay: Hypolipidemic activity in Wistar rat assessed as reduction in plasma triglyceride level at 439 umol/kg/day administered through diet for 4 days; type: functional; conditions: 96 h
How it was run: (§3)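 Young male Wistar rats (initial weight 170-190 g), groups of six, fed compound mixed into Purina Lab Chow ad libitum for 4 or 10 days; daily dose calculated from food consumption and body weight. Bled by cardiac puncture; plasma cholesterol and triglycerides by automated procedures; percent reduction versus simultaneous untreated controls, Student's t test.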

Rattus norvegicus [17] = assay: Hypolipidemic activity in Wistar rat assessed as reduction in plasma triglyceride level at 419 umol/kg/day administered through diet for 10 days; type: functional; conditions: 240 h; how it was run: as §3
Rattus norvegicus [18] = assay: Increase in liver weight in Wistar rat at 417 umol/kg/day administered through diet for 10 days; type: ADME, organism-based; conditions: in vivo, po, 240 h

- Activity (Rattus norvegicus [1]): 4%
- Activity (Rattus norvegicus [2]): 0%
Compound: CCCCCCCCCCCCCCCCCCCCOc1ccc(C(=O)OC)cc1

- Activity (Rattus norvegicus [4]): 17%
- Activity (Rattus norvegicus [5]): 1%
Compound: CCCCCCCCCCOc1ccc(C(=O)O)o1
- inhibition in vivo at 540 µmol/kg (Rattus norvegicus [3]): 5%
- inhibition in vivo at 540 µmol/kg (Rattus norvegicus [6]): 46%

- Activity (Rattus norvegicus [7]): 9%
- Activity (Rattus norvegicus [8]): 15%
- Activity (Rattus norvegicus [12]): 9%
- Activity (Rattus norvegicus [13]): 2%
- Activity (Rattus norvegicus [14]): 7%
- Activity (Rattus norvegicus [18]): 0%
Compound: CCCCCCCCCCCCCCCOc1ccc(C(=O)OC)cc1
- inhibition in vivo at 419 µmol/kg (Rattus norvegicus [9]): 20%
- inhibition in vivo at 417 µmol/kg (Rattus norvegicus [10]): 73%
- inhibition in vivo at 417 µmol/kg (Rattus norvegicus [11]): 37%
- inhibition in vivo at 439 µmol/kg (Rattus norvegicus [15]): 19%
- inhibition in vivo at 439 µmol/kg (Rattus norvegicus [16]): 46%
- inhibition in vivo at 419 µmol/kg (Rattus norvegicus [17]): 57%

Source: ChEMBL document CHEMBL3272012, “5-(Tetradecyloxy)-2-furancarboxylic acid and related hypolipidemic fatty acid-like alkyloxyarylcarboxylic acids” (J Med Chem, 1977)
